In ChEMBL document CHEMBL1144934, “Efficacious and orally bioavailable thrombin inhibitors based on a 2,5-thienylamidine at the P1 position: discovery of N-carboxymethyl-d-diphenylalanyl-l-prolyl[(5-amidino-2-thienyl)methyl]amide” (J Med Chem, 2003):

Key:
[1] = Area under curve (AUC) was measured after oral dosing at 30 mg/kg in rat; type: ADME, organism-based; set-up: dose 30 mg/kg, route oral; details: in vivo
[2] = Maximal plasma concentration in rats after 30 mg/kg oral dose; type: ADME, organism-based; set-up: dose 30 mg/kg, route oral; details: rat
[3] = biological target: Prothrombin (Homo sapiens, UniProt P00734); test: In vitro inhibition constant (Ki) against human thrombin
[4] = Bioavailability in rat; type: ADME, organism-based; details: in vivo
[5] = Area under curve (AUC) was determined after intravenous dosing at 10 mg/kg in rat; type: ADME, organism-based; set-up: dose 10 mg/kg, route intravenous; details: in vivo
Method in brief: (§1)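 Male Sprague–Dawley rats (250–300 g), femoral artery and vein cannulated under light ether anesthesia; after recovery, 10 mg/kg given via femoral vein. Arterial blood sampled at 0, 1, 5, 15, 30, 60, 90, 120, 180, 240 min, collected into heparinized tubes, deproteinized with 2 volumes methanol, centrifuged; supernatant analyzed by HPLC (0.1% TFA/acetonitrile 81:19).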

[6] = Steady state volume of distribution (Vdss) was determined after intravenous dosing at 10 mg/kg in rat; type: ADME, organism-based; set-up: dose 10 mg/kg, route intravenous; details: in vivo, read-out: Vdss; method in brief: as §1
[7] = Half life of compound was determined after intravenous dosing at 10 mg/kg in rat; type: ADME, organism-based; set-up: dose 10 mg/kg, route intravenous; details: in vivo; method in brief: as §1
[8] = Clearance value was determined after intravenous dosing at 10 mg/kg in rat; type: ADME, organism-based; set-up: dose 10 mg/kg, route intravenous; details: in vivo; method in brief: as §1
[9] = In vitro metabolic stability was determined using liver S9 fraction from dog at initial concentration of 20 uM; type: ADME, Canis lupus familiaris; details: read-out: Recovery
Method in brief: (§2)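 Liver S9 (9000g supernatant of homogenate in Tris-acetate pH 7.4, KCl, EDTA) from rat, dog, monkey (pooled, n = 2) or human (n = 2); 20 µM final compound with NADPH generating system and S9 6.72 mg/mL in 100 mM phosphate pH 7.4, 37 °C. Samples methanol-deproteinized, HPLC; recovery after 30 min reported; no-NADPH control.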

[10] = In vitro metabolic stability was determined using liver S9 fraction from human at initial concentration of 20 uM; type: ADME; details: liver S9 fraction, read-out: Recovery; method in brief: as §2
[11] = In vitro metabolic stability was determined using liver S9 fraction from rat at initial concentration of 20 uM; type: ADME; details: read-out: Recovery; method in brief: as §2
[12] = system: Rattus norvegicus; test: In vivo inhibition of thrombus formation in thromboplastin-induced deep vein thrombosis (DVT) rat model after iv bolus dosing at 1 mg/kg; type: functional
[13] = system: Rattus norvegicus; test: Ex vivo activated clotting time was measured in rat plasma at 1 mg/kg; type: functional
[14] = organism: Rattus norvegicus; test: Ex vivo concentration of inhibitor to double the activated clotting time was measured in rat plasma; type: functional
[15] = organism: Rattus norvegicus; test: In vitro concentration of inhibitor to double the activated partial thromboplastin time was evaluated in rat; type: functional
[16] = In vitro metabolic stability was determined using liver S9 fraction from monkey at initial concentration of 20 uM; type: ADME, subcellular; details: simiiformes, read-out: Recovery; method in brief: as §2
[17] = organism: Homo sapiens

N=C(N)c1ccc(CNC(=O)[C@@H]2CCCN2C(=O)[C@H](NS(N)(=O)=O)C(c2ccccc2)c2ccccc2)cn1
AUC [1]: 4100 ng·h/mL | Cmax [2]: 1600 ng/mL

CN(C(=O)C(NS(=O)(=O)c1ccc2ccccc2c1)c1ccc(C(=N)NN)cc1)C1CCCC1 (stereo not given)
Ki [3]: 0.4 nM

N=C(N)c1ccc(CNC(=O)[C@@H]2CCCN2C(=O)[C@H](NS(N)(=O)=O)C(c2ccccc2)c2ccccc2)cc1
bioavailability [4]: 8% | AUC [5]: 19700 ng·h/mL | AUC [1]: 4530 ng·h/mL | Vd [6]: 0.297 L/kg | half-life [7]: 45 min | clearance [8]: 8.6 mL/min/kg | Cmax [2]: 2800 ng/mL | remaining at 20 µM [9]: 93% | remaining at 20 µM [10]: 92% | remaining at 20 µM [11]: 90% | inhibition in vivo at 1 mg/kg [12]: 100% | ACT [13]: 11 | Concentration to double activated clotting time [14]: 1.23 µM | APTT [15]: 1.24 µM | remaining at 20 µM [16]: 87% | APTT [17]: 0.14 µM

COC(=O)N[C@@H](C(=O)N1CCC[C@H]1C(=O)NCc1cc(C(=N)N)cs1)C(c1ccccc1)c1ccccc1
Cmax [2]: 4600 ng/mL | Ki [3]: 0.17 nM

N=C(N)c1ccc(CNC(=O)[C@@H]2CCCN2C(=O)[C@H](NS(N)(=O)=O)C(c2ccccc2)c2ccccc2)o1
AUC [1]: 2270 ng·h/mL | Cmax [2]: 1000 ng/mL | Ki [3]: 0.43 nM

N=C(N)c1cc(CNC(=O)[C@@H]2CCCN2C(=O)[C@H](NS(N)(=O)=O)C(c2ccccc2)c2ccccc2)cs1
Cmax [2]: 500 ng/mL | Ki [3]: 0.16 nM

N=C(N)c1ccc(CNC(=O)[C@@H]2CCCN2C(=O)[C@H](NS(N)(=O)=O)C(c2ccccc2)c2ccccc2)c(F)c1
AUC [1]: 1480 ng·h/mL | Cmax [2]: 1100 ng/mL | Ki [3]: 0.01 nM

N=C(N)c1ccc(CNC(=O)[C@@H]2CCCN2C(=O)[C@H](NS(N)(=O)=O)C(c2ccccc2)c2ccccc2)cc1F
AUC [1]: 3430 ng·h/mL | Cmax [2]: 2400 ng/mL | Ki [3]: 0.008 nM

COC(=O)N[C@@H](C(=O)N1CCC[C@H]1C(=O)NCc1ccc(C(=N)N)s1)C(c1ccccc1)c1ccccc1
bioavailability [4]: 8% | AUC [5]: 31200 ng·h/mL | AUC [1]: 7100 ng·h/mL | Vd [6]: 0.152 L/kg | half-life [7]: 53 min | clearance [8]: 5.4 mL/min/kg | Cmax [2]: 4100 ng/mL | remaining at 20 µM [9]: 91% | remaining at 20 µM [10]: 38% | remaining at 20 µM [11]: 60% | inhibition in vivo at 1 mg/kg [12]: 93% | ACT [13]: 5.2 | Concentration to double activated clotting time [14]: 3.75 µM | APTT [15]: 2.85 µM | Ki [3]: 0.015 nM | remaining at 20 µM [16]: < 10% | APTT [17]: 0.34 µM

COC(=O)N[C@@H](C(=O)N1CCC[C@H]1C(=O)NCc1ccc(C(=N)N)nc1)C(c1ccccc1)c1ccccc1
bioavailability [4]: 11% | AUC [5]: 80400 ng·h/mL | AUC [1]: 26100 ng·h/mL | Vd [6]: 0.139 L/kg | half-life [7]: 81 min | clearance [8]: 2.1 mL/min/kg | Cmax [2]: 14000 ng/mL | inhibition in vivo at 1 mg/kg [12]: 100% | ACT [13]: 6 | Ki [3]: 0.017 nM

CS(=O)(=O)N[C@@H](C(=O)N1CCC[C@H]1C(=O)NCc1ccc(C(=N)N)cc1)C(c1ccccc1)c1ccccc1
AUC [1]: 4380 ng·h/mL | Cmax [2]: 2800 ng/mL

N=C(N)c1ccc(CNC(=O)[C@@H]2CCCN2C(=O)[C@H](NCCC(=O)O)C(c2ccccc2)c2ccccc2)s1
Ki [3]: 0.01 nM

COC(=O)N[C@@H](C(=O)N1CCC[C@H]1C(=O)NCc1ccc(C(=N)N)cc1)C(c1ccccc1)c1ccccc1
bioavailability [4]: 6% | AUC [5]: 56800 ng·h/mL | AUC [1]: 9900 ng·h/mL | Vd [6]: 0.174 L/kg | half-life [7]: 69 min | clearance [8]: 3 mL/min/kg | Cmax [2]: 4000 ng/mL | remaining at 20 µM [9]: 65% | remaining at 20 µM [10]: 86% | remaining at 20 µM [11]: 80% | inhibition in vivo at 1 mg/kg [12]: 100% | ACT [13]: 6.8 | remaining at 20 µM [16]: 39%

CC1CNc2c(cccc2S(=O)(=O)N[C@@H](CCCNC(=N)N)C(=O)N2CC[C@@H](C)C[C@@H]2C(=O)O)C1 (stereo not given in full) [ARGATROBAN]
inhibition in vivo at 1 mg/kg [12]: 82% | ACT [13]: 1.9 | Concentration to double activated clotting time [14]: 1.97 µM | APTT [15]: 2.5 µM | APTT [17]: 0.57 µM

CS(=O)(=O)N[C@@H](C(=O)N1CCC[C@H]1C(=O)NCc1ccc(C(=N)N)s1)C(c1ccccc1)c1ccccc1.N=C(N)c1ccccc1
AUC [1]: 1420 ng·h/mL | Cmax [2]: 1300 ng/mL | Ki [3]: 0.005 nM

COC(=O)N[C@@H](C(=O)N1CCC[C@H]1C(=O)NCc1coc(C(=N)N)c1)C(c1ccccc1)c1ccccc1
AUC [1]: 18600 ng·h/mL | Cmax [2]: 7100 ng/mL | Ki [3]: 1.4 nM

N=C(N)c1csc(CNC(=O)[C@@H]2CCCN2C(=O)[C@H](NS(N)(=O)=O)C(c2ccccc2)c2ccccc2)c1
Cmax [2]: 2000 ng/mL | Ki [3]: 0.02 nM

N=C(N)c1ccc(CNC(=O)[C@@H]2CCCN2C(=O)[C@H](NS(N)(=O)=O)C(c2ccccc2)c2ccccc2)s1
bioavailability [4]: 11% | AUC [5]: 14400 ng·h/mL | AUC [1]: 4700 ng·h/mL | Vd [6]: 0.31 L/kg | half-life [7]: 34 min | clearance [8]: 11.6 mL/min/kg | remaining at 20 µM [9]: 96% | remaining at 20 µM [10]: 86% | remaining at 20 µM [11]: 84% | inhibition in vivo at 1 mg/kg [12]: 100% | Concentration to double activated clotting time [14]: 2.09 µM | APTT [15]: 1.5 µM | remaining at 20 µM [16]: 81% | APTT [17]: 0.19 µM

COC(=O)N[C@@H](C(=O)N1CCC[C@H]1C(=O)NCc1csc(C(=N)N)c1)C(c1ccccc1)c1ccccc1
bioavailability [4]: 7% | AUC [5]: 102000 ng·h/mL | Vd [6]: 0.23 L/kg | half-life [7]: 45 min | clearance [8]: 1.7 mL/min/kg | Cmax [2]: 8600 ng/mL | remaining at 20 µM [9]: 83% | remaining at 20 µM [10]: 13% | remaining at 20 µM [11]: 49% | inhibition in vivo at 1 mg/kg [12]: 98% | ACT [13]: 3.7 | Concentration to double activated clotting time [14]: 6.86 µM | APTT [15]: 5.2 µM | Ki [3]: 0.6 nM | remaining at 20 µM [16]: < 10% | APTT [17]: 0.37 µM

N=C(N)c1ccc(CNC(=O)[C@@H]2CCCN2C(=O)[C@H](NCC(=O)O)C(c2ccccc2)c2ccccc2)cc1
AUC [1]: 2000 ng·h/mL | Cmax [2]: 1300 ng/mL | remaining at 20 µM [9]: 95% | remaining at 20 µM [10]: 97% | remaining at 20 µM [11]: 87% | Ki [3]: 0.013 nM | remaining at 20 µM [16]: 80%
